Assay outcomes from PubChem BioAssay.
NR2E3 ag-1 – inhibitors of NR2E3-RetCOR corepressor binding, primary screen, NR2E3 agonist project, biochemical, TR-FRET, GST-NR2E3, biotin-RetCOR; inhibition of corepressor binding, % at 4.78 µM; Photoreceptor-specific nuclear receptor (Homo sapiens), Q9Y5X4; 1536-well; hit rate 0.12% among 320,000;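 active = percent inhibition above the cutoff of mean plus 3 SD of all tested compounds, set per screening campaign, cut at about 20% in these data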;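 note: 0% = DMSO wells and 100% = biotin wells as full block of FRET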
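Test system – NR2E3–RetCOR corepressor complex · Quantity – NR2E3 fusion 1.35 nM · Buffer or medium – Tris pH 7.5 · Incubation – Compound–protein incubation for 5 h at 4 °C · Technique – TR-FRET, Eu(K)-anti-GST donor, streptavidin-D2 acceptor, ex 340, em 617/671 nm · Evaluation – percent inhibition of 671/617 nm emission ratio versus biotin and DMSO controls · Plate – 1536-well format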
NR2E3 ag-2 – NR2E3 agonists in two-hybrid cells, primary screen, cell-based, luminescence, CHO-S, Gal4-NCOR/VP16-NR2E3; Photoreceptor-specific nuclear receptor (Homo sapiens), Q9Y5X4; luciferase; inhibition of corepressor binding, % at 3.98 µM; hit rate 0.35% among 360,000; AID 602229, 2012;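 active = inhibition above the mean of all tested compounds plus 3 SD, cut at about 70% in these data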;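 note: 0% = DMSO with NR2E3 transfected cells and 100% = cells lacking NR2E3 construct; higher means lower luciferase signal from less NR2E3 corepressor binding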
PP1 inh – PP1-alpha phosphatase inhibitors, primary screen, counter-screen for PP5 inhibitor project, biochemical, fluorescence, OMFP substrate, single point; purified PP1alpha; inhibition, % at 6.7 µM; hit rate 0.9% among 320,000; AID 2235, 2010;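 active = inhibition above the mean inhibition of all tested compounds plus 3 SD, computed separately for each screening campaign, cut at about 15% in these data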
Target sequence (P62136 whole entry, looked up): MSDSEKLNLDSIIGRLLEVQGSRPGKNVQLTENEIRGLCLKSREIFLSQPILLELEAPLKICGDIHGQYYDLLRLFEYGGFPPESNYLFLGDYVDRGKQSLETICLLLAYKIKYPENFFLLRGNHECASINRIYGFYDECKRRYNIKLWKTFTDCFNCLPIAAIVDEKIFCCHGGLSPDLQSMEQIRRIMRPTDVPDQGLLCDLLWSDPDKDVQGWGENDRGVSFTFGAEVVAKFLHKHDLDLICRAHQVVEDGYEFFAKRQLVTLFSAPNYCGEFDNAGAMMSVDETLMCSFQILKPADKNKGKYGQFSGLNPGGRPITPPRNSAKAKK
PP5 inh – PP5 phosphatase inhibitors, primary screen, biochemical, fluorescence | Serine/threonine-protein phosphatase 5 (Homo sapiens), P53041 | purified PP5c, OMFP substrate fluorescence | inhibition, % at 6.7 µM | hit rate 0.18% among 320,000;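 active = inhibition above the campaign's mean inhibition across all tested compounds plus 3 SD, cut at about 9.5% in these data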;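 note: 0% = DMSO only and 100% = 100 µM cantharidin control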
PP1 inh confirm – PP1 phosphatase inhibitors, confirmation, biochemical, fluorescence, OMFP substrate, triplicate | hit rate 52% among 1,900 | purified PP1alpha | inhibition, % at 6.7 µM | shares compounds with PP1 inh;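 active = mean PP1 inhibition above a set limit taken from the earlier primary screen, cut at about 15% in these data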
PP5 counter – PP5 phosphatase inhibition by PP1 hits, confirmation, counter-screen for PP1 inhibitor project, biochemical, fluorescence, triplicate. shares compounds with PP1 inh. purified PP5c, OMFP fluorescence. inhibition, % at 6.7 µM. hit rate 4% among 1,900. AID 2360, 2010;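 active = mean PP5 inhibition over triplicate wells above about 9.5% taken from the earlier PP1 screen, limit read from the data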
* = called active by the depositor. This is a sample that favours compounds with a hit; in the whole collection about 1.3% have one here.

Results for O=C(O)CSCC(=O)Nc1ccc(-c2nc3ccccc3s2)cc1 ?
NR2E3 ag-1: -2; NR2E3 ag-2: -139; PP1 inh: 2; PP5 inh: 1

How did Cc1cccc(C)c1Nc1nnc(SCC(=O)Nc2cc(S(=O)(=O)N3CCCCC3)ccc2Cl)s1 do in these assays?
NR2E3 ag-1: 0; NR2E3 ag-2: -4; PP1 inh: 24*; PP5 inh: 4; PP1 inh confirm: 21*; PP5 counter: 0

What do the screens show for `CCOc1ccccc1N1CC(C(=O)N(CC)CC(=O)Nc2ccc3c(c2)OCCO3)CC1=O` (centres undefined)?
NR2E3 ag-1: 0; NR2E3 ag-2: 9; PP1 inh: -3; PP5 inh: 2

How did CCCCC(CC)CN=C(N)NC(N)=NCCCCCCN=C(N)NC(N)=NCC(CC)CCCC (centres undefined) do in these assays?
NR2E3 ag-1: -1; NR2E3 ag-2: 90*; PP1 inh: 46*; PP5 inh: 7; PP1 inh confirm: 29*; PP5 counter: 4

Results for O=C(Nc1ccnn1C1CCNCC1)c1ccc2c(c1)OCO2 ?
NR2E3 ag-2: -18

How did NC(=O)CC(NC(=O)Cc1ccc(Br)cc1)c1ccc(N2CCC(Br)CC2)c([N+](=O)[O-])c1 (centres undefined) do in these assays?
NR2E3 ag-1: -2; NR2E3 ag-2: -8; PP1 inh: 27*; PP5 inh: 0; PP1 inh confirm: 16*; PP5 counter: -4

Results for COc1cccc(C(=O)NN2CC(O)=C(c3nc(C)cs3)C2=N)c1 ?
NR2E3 ag-1: 3; NR2E3 ag-2: 14; PP1 inh: -1; PP5 inh: -1

Results for C#CCOCCOCCOCCNc1nc(N2CCN(C(=O)CCCCCCCCCCNC(=O)[C@@H](CCSC)n3cc(CCO)nn3)CC2)nc(N2CCN(C(=O)CCCCCCCCCCNC(=O)[C@H]([C@@H](C)CC)n3cc(CCCCCN)nn3)CC2)n1 ?
NR2E3 ag-1: 1; PP1 inh: 60*; PP5 inh: 4; PP1 inh confirm: 53*; PP5 counter: 3

How did O=C(OCC(=O)N1CCN(C(=O)c2ccco2)CC1)c1ccccc1NCCO do in these assays?
NR2E3 ag-1: 7; NR2E3 ag-2: -14; PP1 inh: 1; PP5 inh: -2

Results for Nc1c(C(=O)Nc2nc3ccccc3s2)sc2nc(-c3cccs3)ccc12 ?
NR2E3 ag-1: 7; NR2E3 ag-2: -52; PP1 inh: 31*; PP5 inh: 1; PP1 inh confirm: 32*; PP5 counter: -1

Results for Cn1ccc2cc3c(cc21)CCN3C(=O)Nc1cccnc1 ?
NR2E3 ag-1: 7; NR2E3 ag-2: -2; PP1 inh: 35*; PP5 inh: 1; PP1 inh confirm: 0; PP5 counter: -1

Results for CC1(c2ccccc2Cl)NC(=O)N(CC(=O)N2c3ccccc3NC(=O)C2(C)C)C1=O (centres undefined) ?
NR2E3 ag-1: 7; NR2E3 ag-2: 10; PP1 inh: 3; PP5 inh: 2

Results for Cc1ccc(Cn2nnc3c(=O)[nH]c(C4CCN(S(=O)(=O)c5cc(C)ccc5C)CC4)nc32)cc1 ?
NR2E3 ag-1: -1; NR2E3 ag-2: 15; PP1 inh: 28*; PP5 inh: 4; PP1 inh confirm: 24*; PP5 counter: 4

What do the screens show for `CCN(CC)S(=O)(=O)c1cc(C(=O)Nc2cc(C)[nH]n2)ccc1Cl`?
NR2E3 ag-1: -2; NR2E3 ag-2: -105; PP1 inh: -2; PP5 inh: 1

How did CC1Nc2ncnc(N3CCc4ccccc4C3)c2N(Cc2ccc(Br)cc2)C1=O (centres undefined) do in these assays?
NR2E3 ag-1: 0; NR2E3 ag-2: -19; PP1 inh: 23*; PP5 inh: 4; PP1 inh confirm: 19*; PP5 counter: 0

What do the screens show for `O=C(c1ccc2nc(-c3ccco3)c(-c3ccco3)nc2c1)N1CCN(c2ncccn2)CC1`?
NR2E3 ag-1: 5; NR2E3 ag-2: -21; PP1 inh: 33*; PP5 inh: 2; PP1 inh confirm: 8; PP5 counter: 6

Results for CCOc1ccc(NC(=O)c2cccc(-n3cccc3)c2)cc1S(=O)(=O)N1CCOCC1 ?
NR2E3 ag-1: 0; NR2E3 ag-2: -2; PP1 inh: 22*; PP5 inh: 4; PP1 inh confirm: 23*; PP5 counter: 1

Results for O=C1OC(=O)C2C3CCC(O3)C12 (centres undefined) ?
NR2E3 ag-1: -1; PP1 inh: 75*; PP5 inh: 67*; PP1 inh confirm: 46*; PP5 counter: 51*

What do the screens show for `CC(=O)c1c(C)[nH]c(C(=O)NCC2CCCCC2)c1C`?
NR2E3 ag-1: 0; NR2E3 ag-2: -37; PP1 inh: -1; PP5 inh: 4

What do the screens show for `Cc1c(OC(C)C(=O)NCc2ccncc2)ccc2c3c(c(=O)oc12)CCCC3` (centres undefined)?
NR2E3 ag-1: 0; NR2E3 ag-2: -24; PP1 inh: 0; PP5 inh: -2

What do the screens show for `COc1ccc(NC(=O)CSc2nc(O)cc(=O)n2-c2ccccc2OC)cc1`?
NR2E3 ag-1: 2; NR2E3 ag-2: -8; PP1 inh: 21*; PP5 inh: 0; PP1 inh confirm: 1; PP5 counter: -3

How did CCc1ccccc1N(C)S(=O)(=O)c1ccc2[nH]cc(C(=O)O)c(=O)c2c1 do in these assays?
NR2E3 ag-1: 2; NR2E3 ag-2: 11; PP1 inh: 24*; PP5 inh: 2; PP1 inh confirm: 18*; PP5 counter: -6

How did CC(=O)c1cccc(-c2ccnc3c2CC(C(=O)Nc2cccc(C(F)(F)F)c2)O3)c1 (centres undefined) do in these assays?
NR2E3 ag-2: 5

What do the screens show for `Oc1c(CN2CCN(c3ccccn3)CC2)cc(Cl)c2cccnc12`?
NR2E3 ag-1: 0; NR2E3 ag-2: 79*; PP1 inh: 26*; PP5 inh: 3; PP1 inh confirm: 30*; PP5 counter: -5

What do the screens show for `CC(O)CNc1nc(N)[nH]c(=O)c1N=Nc1ccccc1` (centres undefined)?
NR2E3 ag-2: -9

Results for Cc1cc(C)n(CCNC(=O)CC2C(=O)NCCN2CC2CCCCC2)n1 (centres undefined) ?
NR2E3 ag-1: 1; NR2E3 ag-2: 4; PP1 inh: 5; PP5 inh: 2

How did O=C(Nc1ccccc1C(=O)N1CCN(Cc2ccccc2)CC1)c1ccccc1 do in these assays?
NR2E3 ag-1: 2; NR2E3 ag-2: -13; PP1 inh: -5; PP5 inh: -1

What do the screens show for `O=C1CN(C(=O)NCC(=O)N[C@@H](C(=O)O)c2ccccc2)c2ccccc2N1`?
NR2E3 ag-1: 5; NR2E3 ag-2: -11; PP1 inh: 18*; PP5 inh: 0; PP1 inh confirm: -2; PP5 counter: -4

How did CCCCNC(=S)Nc1cccc2cnccc12 do in these assays?
NR2E3 ag-1: -1; NR2E3 ag-2: -4; PP1 inh: -1; PP5 inh: 0
